Legend:
[1] = test system: patients with advanced solid tumors; assay: Phase I dose-escalation safety: adverse events; type: in vivo, human
[2] = Plasma pharmacokinetics, noncompartmental analysis; type: in vivo, human
Procedure, shortened: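 Oral dosing QD (part A1) or TIW (part A2). Intensive plasma samples were taken after the dose on cycle 1 days 1 and 15, for up to 24 h (A1) or 48 h (A2). Cmax, Tmax, AUC(0-Inf) and terminal half-life came from plasma concentrations by standard noncompartmental analysis, with descriptive statistics.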

Cc1cc(NC2CCN(C(=O)OC3CCN(C(=O)/C=C/CN(C)C)C3)CC2)n2ncc(C(C)C)c2n1 (centres unmarked) [LY3405105]
Patients with ≥1 TRAE ([1]; TIW (N = 11), ≥Grade 3): 0 n (%) | SAE related to study treatment: Abdominal pain ([1]; TIW (N = 11), ≥Grade 3): 0 n (%) | SAE related to study treatment: Acute kidney injury ([1]; TIW (N = 11), ≥Grade 3): 0 n (%) | SAE related to study treatment: Alanine aminotransferase increase ([1]; TIW (N = 11), ≥Grade 3): 0 n (%) | SAE related to study treatment: Diarrhea ([1]; TIW (N = 11), ≥Grade 3): 0 n (%) | SAE related to study treatment: Dyspnea ([1]; TIW (N = 11), ≥Grade 3): 0 n (%) | SAE related to study treatment: Hypotension ([1]; TIW (N = 11), ≥Grade 3): 0 n (%) | SAE related to study treatment: Mucosal inflammation ([1]; TIW (N = 11), ≥Grade 3): 0 n (%) | SAE related to study treatment: Nausea ([1]; TIW (N = 11), ≥Grade 3): 0 n (%) | SAE related to study treatment: Ophthalmic herpes zoster ([1]; TIW (N = 11), ≥Grade 3): 0 n (%) | SAE related to study treatment: Platelet count decrease ([1]; TIW (N = 11), ≥Grade 3): 0 n (%) | TRAE: Abdominal pain ([1]; TIW (N = 11), ≥Grade 3): 0 n (%) | TRAE: Anemia ([1]; TIW (N = 11), ≥Grade 3): 0 n (%) | TRAE: Asthenia ([1]; TIW (N = 11), ≥Grade 3): 0 n (%) | TRAE: Diarrhea ([1]; TIW (N = 11), ≥Grade 3): 0 n (%) | TRAE: Fatigue ([1]; TIW (N = 11), ≥Grade 3): 0 n (%) | TRAE: Nausea ([1]; TIW (N = 11), ≥Grade 3): 0 n (%) | TRAE: Platelet count decrease ([1]; TIW (N = 11), ≥Grade 3): 0 n (%) | TRAE: Vomiting ([1]; TIW (N = 11), ≥Grade 3): 0 n (%) | Patients with ≥1 SAE related to study treatment ([1]; Total (N = 54), Any grade): 7 (13) n (%) | Patients with ≥1 TRAE ([1]; Total (N = 54), Any grade): 35 (65) n (%) | SAE related to study treatment: Abdominal pain ([1]; Total (N = 54), Any grade): 1 (2) n (%) | SAE related to study treatment: Acute kidney injury ([1]; Total (N = 54), Any grade): 1 (2) n (%) | SAE related to study treatment: Alanine aminotransferase increase ([1]; Total (N = 54), Any grade): 1 (2) n (%) | SAE related to study treatment: Diarrhea ([1]; Total (N = 54), Any grade): 2 (4) n (%) | SAE related to study treatment: Dyspnea ([1]; Total (N = 54), Any grade): 1 (2) n (%) | SAE related to study treatment: Hypotension ([1]; Total (N = 54), Any grade): 1 (2) n (%) | SAE related to study treatment: Mucosal inflammation ([1]; Total (N = 54), Any grade): 1 (2) n (%) | SAE related to study treatment: Nausea ([1]; Total (N = 54), Any grade): 1 (2) n (%) | SAE related to study treatment: Ophthalmic herpes zoster ([1]; Total (N = 54), Any grade): 1 (2) n (%) | SAE related to study treatment: Platelet count decrease ([1]; Total (N = 54), Any grade): 1 (2) n (%) | TRAE: Abdominal pain ([1]; Total (N = 54), Any grade): 6 (11) n (%) | TRAE: Anemia ([1]; Total (N = 54), Any grade): 6 (11) n (%) | TRAE: Asthenia ([1]; Total (N = 54), Any grade): 6 (11) n (%) | TRAE: Diarrhea ([1]; Total (N = 54), Any grade): 18 (33) n (%) | TRAE: Fatigue ([1]; Total (N = 54), Any grade): 8 (15) n (%) | TRAE: Nausea ([1]; Total (N = 54), Any grade): 10 (19) n (%) | TRAE: Platelet count decrease ([1]; Total (N = 54), Any grade): 6 (11) n (%) | TRAE: Vomiting ([1]; Total (N = 54), Any grade): 8 (15) n (%) | Patients with ≥1 SAE related to study treatment ([1]; Total (N = 54), ≥Grade 3): 6 (11) n (%) | Patients with ≥1 TRAE ([1]; Total (N = 54), ≥Grade 3): 10 (19) n (%) | SAE related to study treatment: Abdominal pain ([1]; Total (N = 54), ≥Grade 3): 0 n (%) | SAE related to study treatment: Acute kidney injury ([1]; Total (N = 54), ≥Grade 3): 1 (2) n (%) | SAE related to study treatment: Alanine aminotransferase increase ([1]; Total (N = 54), ≥Grade 3): 1 (2) n (%) | SAE related to study treatment: Diarrhea ([1]; Total (N = 54), ≥Grade 3): 2 (4) n (%) | SAE related to study treatment: Dyspnea ([1]; Total (N = 54), ≥Grade 3): 1 (2) n (%) | SAE related to study treatment: Hypotension ([1]; Total (N = 54), ≥Grade 3): 0 n (%) | SAE related to study treatment: Mucosal inflammation ([1]; Total (N = 54), ≥Grade 3): 1 (2) n (%) | SAE related to study treatment: Nausea ([1]; Total (N = 54), ≥Grade 3): 1 (2) n (%) | SAE related to study treatment: Ophthalmic herpes zoster ([1]; Total (N = 54), ≥Grade 3): 1 (2) n (%) | SAE related to study treatment: Platelet count decrease ([1]; Total (N = 54), ≥Grade 3): 1 (2) n (%) | TRAE: Abdominal pain ([1]; Total (N = 54), ≥Grade 3): 0 n (%) | TRAE: Anemia ([1]; Total (N = 54), ≥Grade 3): 2 (4) n (%) | TRAE: Asthenia ([1]; Total (N = 54), ≥Grade 3): 0 n (%) | TRAE: Diarrhea ([1]; Total (N = 54), ≥Grade 3): 2 (4) n (%) | TRAE: Fatigue ([1]; Total (N = 54), ≥Grade 3): 1 (2) n (%) | TRAE: Nausea ([1]; Total (N = 54), ≥Grade 3): 1 (2) n (%) | TRAE: Platelet count decrease ([1]; Total (N = 54), ≥Grade 3): 3 (6) n (%) | TRAE: Vomiting ([1]; Total (N = 54), ≥Grade 3): 0 n (%) | Patients with dose-limiting toxicities ([1]; all 54 enrolled patients, all DLTs in part A1 (QD)): Seven | Patients reporting at least one treatment-related adverse event (TRAE) ([1]; all patients (N = 54)): 64.8% | Dose-limiting toxicity ([1]; part A1, 20 mg QD): no DLT was observed | Dose-limiting toxicity ([1]; part A1, 1, 2, 4, 8, 15, or 30 mg QD): no DLT was observed | Start of the steady-state AUC range where DLTs were observed ([1]; part A1, corresponds to doses of 30 to 45 mg QD): approximately 1000 ng h/mL | Dose-limiting toxicity ([1]; part A2 (TIW), 2 mg, 4 mg, or 8 mg): no DLT was observed | Dose dependence of plasma exposure ([2]; 1 to 45 mg QD day 1, 1 to 35 mg QD day 15, 2 to 8 mg TIW day 1 and day 15): exposures increased with dose | Geometric mean terminal elimination half-life ([2]; oral dosing, assessed in the TIW group): 15 to 19 h | Median time to maximum concentration ([2]; oral dosing, patients): 1 to 2 h

Source: paper PMC10769797 (The Oncologist, 2023)
